As usually defined, the IC50 is the point on the concentration scale where inhibition reaches its midpoint.

Activity calls are given as the source filed them. No cut-off for these calls is given here.

The nature of data set [1]: Antiproliferative activity against human U87MG cells after 48 hrs by MTT assay. It is filed as functional, cell-based, U-87MG ATCC. The settings on record: U-87 MG. In short, it runs like this:
(§1)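 Cells seeded at 3,000-5,000/well by doubling time and grown 24 h (37 °C, 5% CO2). HT-29/U87MG kept in DMEM + 10% FBS; A549/PC-3/HaCaT in RPMI-1640 + 10% FBS. Compounds for 48 h, then MTT 4 h, formazan dissolved in DMSO, A570 minus A630. % inhibition vs DMSO-treated cells; IC50 by probit. Three independent experiments in quadruplicate; mean ± SD.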
For orientation: Tetrazolium dyes change colour on reduction, which living cells bring about.

Data set [2] deals with A549. Description: Induction of apoptosis in human A549 cells assessed as chromatin condensation at antiproliferative IC50 after 24 hrs by Hoechst 33242 staining based confocal microscopic analysis. It is filed as functional, cell-based. In short, it runs like this:
(§2)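 A549 cells (1x10⁶/well) on coverslips exposed 24 h at IC50, then fixed in 4% paraformaldehyde 10 min at 4 °C. Stained with Hoechst 33242 (5 μg/mL) 20 min at room temp. Nuclear morphology examined by confocal microscopy, excitation 350/emission 460 nm, 20X.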

Data set [3] concerns A549. Nature of the data set: Antiproliferative activity against human A549 cells after 48 hrs by MTT assay. It is filed as functional, cell-based. The settings on record: A549, 48 h. The procedure, abridged: as §1
Data set [4] has as its system A549. Nature of the data set: Anti-migratory activity in human A549 cells at antiproliferative IC50 after 24 to 48 hrs by wound healing assay. It is filed as functional, cell-based.
The test system of a further data set is HT-29. Nature of the data set: Antiproliferative activity against human HT-29 cells after 48 hrs by MTT assay. It is filed as functional, cell-based. To be noted: HT-29, 48 h. The procedure, abridged: as §1
Data set [5] has as its system A549. Description: Anti-migratory activity in human A549 cells assessed as disruption of actin fibre assembly after 12 hrs by rhodamine phalloidin/Hoechst 33242 staining based confocal microscopic analysis. Type of data set: functional, cell-based. In short, it runs like this:
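A549 cells (1x10⁶/well) grown on coverslips 24 h, then exposed to compounds 12 h. Washed, fixed in 4% paraformaldehyde in PBS, stained with rhodamine-phalloidin (F-actin) and Hoechst 33242 (nuclei), mounted in anti-fade. Examined by confocal microscopy, 20X objective.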

The nature of data set [6]: Antiproliferative activity against human PC3 cells after 48 hrs by MTT assay. Type of data set: functional, cell-based. To be noted: PC-3, 48 h. In short, it runs like this:
as §1

The subject of data set [7] is A549. Nature of the data set: Cell cycle arrest in human A549 cells assessed as accumulation at G2/M phase at antiproliferative IC50 after 24 hrs by propidium iodide staining based flow cytometry (reference value: 27.2%). It is filed as functional. Background: A flow cytometer gives signals particle by particle.
Data set [8] has as its system A549. Nature of the data set: Induction of apoptosis in human A549 cells assessed as intracellular ROS level at antiproliferative IC50 after 24 hrs by DCFDA staining based fluorescence microscopic analysis relative to control. Type of data set: functional.
For data set [9], the system named is A549. Nature of the data set: Induction of apoptosis in human A549 cells assessed as loss in mitochondrial membrane potential at antiproliferative IC50 after 24 hrs by rhodamine 123 staining based spectrofluorometry relative to control. It is filed as functional. In short, it runs like this: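 A549 cells plated at 5×10^5 cells/mL, adhered overnight, then 24 h at IC50. Harvested and incubated with rhodamine-123 (10 µg/mL) in PBS 30 min at room temp, washed. Fluorescence read by spectrofluorometer, ex 480/em 530 nm, vs untreated cells. Mean ± SD of three independent experiments, each in triplicate.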

The nature of data set [10]: Selectivity ratio of IC50 for human HaCaT cells to IC50 for human A549 cells. Type of data set: ADME, cell-based. The settings on record: HaCaT cells versus A549 cells, read-out: Ratio IC50. The procedure, abridged:
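Ratio built from MTT IC50s: 48 h exposure, absorbance 570 minus 630 nm, inhibition relative to DMSO vehicle, probit-fitted IC50 for HaCaT keratinocytes and A549 cells. Three independent experiments, quadruplicate wells.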

For the next data set, the system named is HaCaT. Description: Antiproliferative activity against human HaCaT cells after 48 hrs by MTT assay. It is filed as cell-based. In short, it runs like this:
as §1

The subject of data set [11] is A549. Nature of the data set: Induction of apoptosis in human A549 cells assessed as nuclear fragmentation at antiproliferative IC50 after 24 hrs by Hoechst 33242 staining based confocal microscopic analysis. It is filed as functional, cell-based. In short, it runs like this: as §2

For the compound `COc1ccc(-c2nn(-c3ccccc3)cc2C(=O)/C=C\Nc2ccc(O)cc2)cc1`, the half-maximal inhibitory concentration (IC50) in data set [1] turned out to be 3.73 µM; with A549 [3], 2.77 µM; with HT-29, 2.46 µM; in data set [6] it was 1.98 µM; with HaCaT, 34.6 µM. For the same compound, the outcome with A549 [2], in the data set with A549 [4], in the data set with A549 [5] and in the data set on A549 [11] was Active. For the same compound, the Activity with A549 [7] is 43.1%; in the data set with A549 [9] it was 43.5%. Moreover, the “fold change (FC)” value in the data set with A549 [8] was determined as 2.1. The selectivity ratio in data set [10] turned out to be 10.

Regarding `O=C(/C=C\Nc1ccc(O)cc1)c1cn(-c2ccccc2)nc1-c1ccc(Cl)cc1`, the IC50 in data set [1] was 1.5 µM; in the data set on A549 [3], 1.91 µM; in the data set on HT-29, 2.5 µM; in data set [6], 4.43 µM; with HaCaT, 22.6 µM. In addition, the outcome with A549 [2], in the data set on A549 [4], with A549 [5] and in the data set with A549 [11] was Active. Besides, the results for the Activity in the data set on A549 [7] and in the data set on A549 [9] were 49.2% and 45.8%, respectively. For the same compound, the “fold change (FC)” value in the data set with A549 [8] is recorded as 2.1. In addition, the selectivity ratio in data set [10] amounted to 10.

As to `O=C(/C=C\Nc1ccc(O)cc1)c1cn(-c2ccccc2)nc1-c1ccc(F)cc1`, the 50% inhibitory concentration (IC50) was 4.7 µM in data set [1]; 1.5 µM with A549 [3]; 1.9 µM in the data set with HT-29; 2.6 µM in [6]; 16.3 µM in the data set with HaCaT. The outcome in the data set on A549 [2], with A549 [4], with A549 [5] and with A549 [11] was Active. Further, the Activity amounted to 41% in the data set with A549 [7] and 30% in the data set on A549 [9]. In addition, in the data set with A549 [8], the “fold change (FC)” value came to 2.1. Moreover, in data set [10], the selectivity ratio worked out at 10.

In the case of `COc1cc(N/C=C\C(=O)c2cn(-c3ccccc3)nc2-c2ccccc2)cc(OC)c1OC`, the concentration for half-maximal inhibition (IC50) in [1] came to 2.35 µM; in the data set with A549 [3], 6.34 µM; in the data set on HT-29 it was 9.8 µM; in data set [6], 5.93 µM; in the data set with HaCaT, 36.2 µM.
